Results on 21 compounds are retold here after ChEMBL document CHEMBL1153624, “Cyclic phosphoramidates as prodrugs of 2'-C-methylcytidine” (Eur J Med Chem, 2009).

One data set deals with Hepatitis C virus. Briefly: Antiviral activity against HCV infected in human HuH7 cells by cell-based subgenomic replicon assay. Format: functional, organism-based, Hepacivirus hominis, Huh-7. Conditions: Hepatitis C virus, Huh-7. The method, boiled down:
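HCV subgenomic replicon assay in HUH-7 cells, run in 10% fetal cow serum. Cytotoxicity was read in parallel as the prodrug concentration reducing cell viability by 50%.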
(In general: In antiviral work, replicon cells carry a viral genome segment that copies itself.)
Usually EC50 stands for the concentration needed to bring the measured effect to its halfway point. Low readings indicate higher potency in that assay, high ones lower potency in that assay. Take `C[C@H](NP1(=O)OC[C@H]2O[C@@H](n3ccc(N)nc3=O)[C@](C)(O)[C@@H]2O1)C(=O)OC1CCCCC1` (stereo in doubt; 14 F.E.): the EC50 was > 20 µM.
Regarding `CCOC(=O)[C@H](CC)NP1(=O)OC[C@H]2O[C@@H](n3ccc(N)nc3=O)[C@](C)(O)[C@@H]2O1` (stereo partly specified), a half-maximal effect (EC50) was put at 5.6 µM.
For the compound `C[C@H](NP1(=O)OC[C@H]2O[C@@H](n3ccc(N)nc3=O)[C@](C)(O)[C@@H]2O1)C(=O)OC1CCCC1` (mixture of isomers), the EC50 was > 20 µM.
On the same count and under the same terms, as for `COCCCOC(=O)[C@H](C)NP1(=O)OC[C@H]2O[C@@H](n3ccc(N)nc3=O)[C@](C)(O)[C@@H]2O1` (stereo in doubt; 16 S.E.), the figure is 28 µM.
The same measure, in the same setting: as for `CCCC(CCC)COC(=O)[C@H](C)NP1(=O)OC[C@H]2O[C@@H](n3ccc(N)nc3=O)[C@](C)(O)[C@@H]2O1` (stereo in doubt; 20 S.E.), the figure is 14 µM; as for `C[C@H](NP1(=O)OC[C@H]2O[C@@H](n3ccc(N)nc3=O)[C@](C)(O)[C@@H]2O1)C(=O)OC(C)(C)C` (stereo partly specified), > 20 µM; as for `C[C@H](NP1(=O)OC[C@H]2O[C@@H](n3ccc(N)nc3=O)[C@](C)(O)[C@@H]2O1)C(=O)OC1CCCCCC1` (stereo partly specified), > 10 µM.
On to `CCC[C@H](NP1(=O)OC[C@H]2O[C@@H](n3ccc(N)nc3=O)[C@](C)(O)[C@@H]2O1)C(=O)OCC` (mixture of isomers), for which the concentration for a half-maximal effect (EC50) was > 20 µM.
Same read-out and setting: for `CC(C)CCOC(=O)[C@H](C)NP1(=O)OC[C@H]2O[C@@H](n3ccc(N)nc3=O)[C@](C)(O)[C@@H]2O1` (stereo in doubt) the value was > 20 µM; for `CCCCCCOCCOC(=O)[C@H](C)NP1(=O)OC[C@H]2O[C@@H](n3ccc(N)nc3=O)[C@](C)(O)[C@@H]2O1` (stereo partly specified), 14 µM.
The compound `CCOC(=O)[C@H](C)N[P@]1(=O)OC[C@H]2O[C@@H](n3ccc(N)nc3=O)[C@](C)(O)[C@@H]2O1` came in with a concentration giving a half-maximal response (EC50) of 4 µM. This EC50 is about 3.5-fold lower than that of the compound before.
Consider `CCOC(=O)[C@H](CC(C)C)NP1(=O)OC[C@H]2O[C@@H](n3ccc(N)nc3=O)[C@](C)(O)[C@@H]2O1` (stereo partly specified), for which the EC50 is > 50 µM.
On the same count and under the same terms, as for `CCC(CC)COC(=O)[C@H](C)NP1(=O)OC[C@H]2O[C@@H](n3ccc(N)nc3=O)[C@](C)(O)[C@@H]2O1` (stereo partly specified), the figure is > 20 µM; as for `CCOC(=O)[C@H](C)N[P@@]1(=O)OC[C@H]2O[C@@H](n3ccc(N)nc3=O)[C@](C)(O)[C@@H]2O1`, > 20 µM; as for `CCCCCCCOC(=O)[C@H](C)NP1(=O)OC[C@H]2O[C@@H](n3ccc(N)nc3=O)[C@](C)(O)[C@@H]2O1` (stereo in doubt; 12 S.E.), 10.5 µM.
The same measure, in the same setting: as for `CCCCOC(=O)[C@H](C)NP1(=O)OC[C@H]2O[C@@H](n3ccc(N)nc3=O)[C@](C)(O)[C@@H]2O1` (stereo in doubt; 10 S.E.), the figure is 15 µM; as for `CC(C)[C@H](N)C(=O)O[C@@H]1[C@@H](CO)O[C@@H](n2ccc(N)nc2=O)[C@]1(C)O` [VALOPICITABINE], 7.6 µM.

Staying with this data set, now noted: huh-7.
On to `CCCC(CCC)COC(=O)[C@H](C)NP1(=O)OC[C@H]2O[C@@H](n3ccc(N)nc3=O)[C@](C)(O)[C@@H]2O1` (stereo in doubt; 20 F.E.), for which the EC50 is > 20 µM.
The same measure, in the same setting: as for `COCCCOC(=O)[C@H](C)NP1(=O)OC[C@H]2O[C@@H](n3ccc(N)nc3=O)[C@](C)(O)[C@@H]2O1` (stereo in doubt; 16 F.E.), the figure is > 20 µM.
The same measure, in the same setting: as for `CCCCOC(=O)[C@H](C)NP1(=O)OC[C@H]2O[C@@H](n3ccc(N)nc3=O)[C@](C)(O)[C@@H]2O1` (stereo in doubt; 10 F.E.), the figure is > 20 µM; as for `CCCCCCCOC(=O)[C@H](C)NP1(=O)OC[C@H]2O[C@@H](n3ccc(N)nc3=O)[C@](C)(O)[C@@H]2O1` (stereo in doubt; 12 F.E.), 15 µM.

System in the next data set: not listed separately
Briefly: Metabolic stability in sc dosed hamster liver assessed as formation of 2'-C-methylcytidine triphosphate ((2R,3R,4R,5R)-5-(4-amino-2-oxopyrimidin-1(2H)-yl)-3,4-dihydroxy-4-methyltetrahydrofuran-2-yl)methyl tetrahydrogen triphosphate at 1.5 umol after 6 hrs. Type of data set: ADME, organism-based. The following applies: cricetinae, in vivo. The method, boiled down:
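Hamsters received a single subcutaneous dose of compound formulated in PEG. Liver was collected at 6 h and intracellular 2'-C-methylcytidine triphosphate quantified as nmol/g tissue (LLOQ 0.2 nmol/g).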
For `C[C@H](NP1(=O)OC[C@H]2O[C@@H](n3ccc(N)nc3=O)[C@](C)(O)[C@@H]2O1)C(=O)OC1CCCCCC1` (stereo partly specified), the Activity worked out at 10.3 nmol/g.
On the same count and under the same terms, for `CCCCCCOCCOC(=O)[C@H](C)NP1(=O)OC[C@H]2O[C@@H](n3ccc(N)nc3=O)[C@](C)(O)[C@@H]2O1` (stereo partly specified) the value was 2.6 nmol/g; for `CCC(CC)COC(=O)[C@H](C)NP1(=O)OC[C@H]2O[C@@H](n3ccc(N)nc3=O)[C@](C)(O)[C@@H]2O1` (stereo partly specified), 8.9 nmol/g; for `CCCCCCCOC(=O)[C@H](C)NP1(=O)OC[C@H]2O[C@@H](n3ccc(N)nc3=O)[C@](C)(O)[C@@H]2O1` (stereo in doubt; 12 S.E.), 5.9 nmol/g.
As to `CC(C)[C@H](N)C(=O)O[C@@H]1[C@@H](CO)O[C@@H](n2ccc(N)nc2=O)[C@]1(C)O` [VALOPICITABINE], the Activity is recorded as < 0.2 nmol/g.

The next data set concerns Plasma. Briefly: Stability in human plasma assessed as 2'-C-methylcytidine triphosphate ((2R,3R,4R,5R)-5-(4-amino-2-oxopyrimidin-1(2H)-yl)-3,4-dihydroxy-4-methyltetrahydrofuran-2-yl)methyl tetrahydrogen triphosphate level.
Conditions: not given
Type of data set: ADME, cell-free. The method, boiled down: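 Prodrug stability was measured in human plasma and scored as the fraction of dose remaining over time: stable; 80% of dose left after 2 h; 30% left after 1 h; 0% left after 18 min.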
In the case of `CCOC(=O)[C@H](CC)NP1(=O)OC[C@H]2O[C@@H](n3ccc(N)nc3=O)[C@](C)(O)[C@@H]2O1` (stereo partly specified), the Stability result is recorded as “Stable”.

System in a further data set: not listed separately
In words: Cytotoxicity against human HuH7 cells assessed as cell viability. Format: cell-based, Huh-7.
Conditions: not given
The essentials:
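Cytotoxicity measured in HUH-7 cells carrying the HCV subgenomic replicon. The value is the prodrug concentration that reduces cell viability by 50%.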
Usually CC50 stands for the concentration that lowers cell viability or growth by half. With `CCOC(=O)[C@H](C)N[P@]1(=O)OC[C@H]2O[C@@H](n3ccc(N)nc3=O)[C@](C)(O)[C@@H]2O1`, the CC50 is > 100 µM.
Same read-out and setting: for `CCOC(=O)[C@H](C)N[P@@]1(=O)OC[C@H]2O[C@@H](n3ccc(N)nc3=O)[C@](C)(O)[C@@H]2O1` the value was > 100 µM.
Turning to `CC(C)[C@H](N)C(=O)O[C@@H]1[C@@H](CO)O[C@@H](n2ccc(N)nc2=O)[C@]1(C)O` [VALOPICITABINE], the cytotoxic concentration (CC50) was > 100 µM.

System in the next data set: not listed separately
Briefly: Metabolic stability in po dosed hamster liver assessed as 2'-C-methylcytidine triphosphate ((2R,3R,4R,5R)-5-(4-amino-2-oxopyrimidin-1(2H)-yl)-3,4-dihydroxy-4-methyltetrahydrofuran-2-yl)methyl tetrahydrogen triphosphate level at 30.3 umol. The following applies: cricetinae, in vivo. Type of data set: ADME, organism-based.
Turning to `CCOC(=O)[C@H](CC)NP1(=O)OC[C@H]2O[C@@H](n3ccc(N)nc3=O)[C@](C)(O)[C@@H]2O1` (stereo partly specified), the Activity is given as < 0.2 nmol/g.
